{"source": "paper PMC11608545", "about": "(International Journal of Nanomedicine, 2024)", "key": {"[1]": {"tested_on": "A-549", "assay": "Antiproliferative activity, SRB assay", "type": "cell-based, human", "conditions": "for calculated selectivity index SI: IC50 MCF-10A / IC50 A-549"}, "[2]": {"tested_on": "MCF-10A", "assay": "cells", "type": "cell-based, human"}, "[3]": {"tested_on": "PC-3", "assay": "Antiproliferative activity, SRB assay", "type": "cell-based, human", "conditions": "for calculated selectivity index SI: IC50 MCF-10A / IC50 PC3"}, "[4]": {"tested_on": "MDA-MB-468", "assay": "Antiproliferative activity, SRB assay", "type": "cell-based, human", "conditions": "for IC50: MDA-MB-468, 72 h; for calculated selectivity index SI: IC50 MCF-10A / IC50 MDA-MB-468"}, "[5]": {"tested_on": "MCF-7", "assay": "Antiproliferative activity, SRB assay", "type": "cell-based, human", "conditions": "for calculated selectivity index SI: IC50 MCF-10A / IC50 MCF-7"}, "[6]": {"conditions": "background statement, no reference given, cited from earlier work"}, "[7]": {"tested_on": "MV4-11", "assay": "Antiproliferative activity, MTT assay", "type": "cell-based, human", "conditions": "for IC50: MV4-11, 72 h; for calculated selectivity index SI: IC50 MCF-10A / IC50 MV4-11"}, "[8]": {"tested_on": "MV4-11 cells", "assay": "Apoptosis determination by Annexin V staining", "type": "cell-based, human", "conditions": "MV4-11, 1.5 × IC50"}, "[9]": {"tested_on": "MDA-MB-468 cells", "assay": "Cell cycle analysis", "type": "cell-based, human", "conditions": "MDA-MB-468, 72 h, 1.5 × IC50"}, "[10]": {"tested_on": "caspase-3/7 in MDA-MB-468 cells", "assay": "Caspase-3/7 activity determination", "type": "cell-based, human", "conditions": "MDA-MB-468, 24 h or 72 h, 1.5 × IC50"}, "[11]": {"tested_on": "caspase-3/7 in MV4-11 cells", "assay": "Caspase-3/7 activity determination", "type": "cell-based, human", "conditions": "MV4-11, 24 h or 72 h, 1.5 × IC50"}, "[12]": {"tested_on": "MV4-11 cells", "assay": "Cell cycle analysis", "type": "cell-based, human", "conditions": "MV4-11, 72 h, 1.5 × IC50"}, "[13]": {"tested_on": "selected cancer cell lines (MV4-11, A549, PC-3, MDA-MB-468, MCF-7)", "assay": "Antiproliferative activity, all studied cancer cell lines together", "type": "cell-based, human", "conditions": "read-out: IC50 values, range over all studied cancer cell lines; 72 h", "summary_of_the_method": "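Cells were seeded 24 h before treatment at 0.5×10^4 (A549), 0.75×10^4 (MDA-MB-468, MCF-7) or 1×10^4 (PC-3, MV4-11) cells/well. They were exposed 72 h to test compound at 1–625 μM in medium; loaded nanocarrier was dosed by encapsulated conjugate. Read-out was MTT (MV4-11) or SRB (others). Triplicates, 3–5 independent runs; IC50 per run, mean ± SD.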"}, "[14]": {"conditions": "SRB, n.a. = not active in the range concentration (5–625 μM)"}}, "data": [{"smiles": "COc1ccc2c(c1)c(CC(=O)O)c(C)n2C(=O)c1ccc(Cl)cc1", "note": "[IND, indomethacin, reference compound]", "values": [{"measurement": "IC50", "setting": "[1]; Homo sapiens, A549, 72 h", "result": "121 ± 31.6", "unit": "µM"}, {"measurement": "IC50", "setting": "[2]; Homo sapiens, MCF-10A, 72 h", "result": "191 ± 11.4", "unit": "µM"}, {"measurement": "IC50", "setting": "[3]; Homo sapiens, PC-3, 72 h", "result": "160 ± 61.5", "unit": "µM"}, {"measurement": "IC50", "setting": "[4]; Homo sapiens", "result": "270 ± 56.3", "unit": "µM"}, {"measurement": "IC50", "setting": "[5]; Homo sapiens, MCF7, 72 h", "result": "187 ± 19.4", "unit": "µM"}, {"measurement": "Biopharmaceutical Classification System (BCS) class", "setting": "[6]", "result": "Class II"}, {"measurement": "water solubility", "setting": "[6]; pH7", "result": 105.2, "unit": "µg/mL"}, {"measurement": "IC50", "setting": "[7]; Homo sapiens", "result": "204 ± 41.5", "unit": "µM"}]}, {"smiles": "COc1ccc2c(c1)c(CC(=O)OC[C@@H](O)COP(=O)([O-])OCC[N+](C)(C)C)c(C)n2C(=O)c1ccc(Cl)cc1", "note": "[IND-LPC, 1-indomethacinoyl-2-hydroxy-sn-glycero-3-phosphocholine]", "values": [{"measurement": "effect on number of apoptotic (AnV+/PI+) cells", "setting": "[8]", "result": "slightly increased"}, {"measurement": "IC50", "setting": "[1]; A-549, 72 h, SRB", "result": "27.2 ± 4.9", "unit": "µM"}, {"measurement": "calculated selectivity index SI", "setting": "[1]", "result": 0.25}, {"measurement": "effect on cell cycle / cell death", "setting": "[9]", "result": "strongly induces breast cancer cell death"}, {"measurement": "caspase-3/7 activation", "setting": "[10]", "result": "higher level after 24 h than 72 h"}, {"measurement": "caspase-3/7 activation", "setting": "[11]", "result": "higher level after 24 h than 72 h"}, {"measurement": "toxicity towards MCF-10A at the active doses", "setting": "[2]; at 3.1 μM and 2.7 μM", "result": "not toxic"}, {"measurement": "effect on cell cycle / cell death", "setting": "[12]", "result": "strongly induced cell death"}, {"measurement": "calculated selectivity index SI", "setting": "[3]", "result": 0.48}, {"measurement": "IC50", "setting": "[3]; PC3, 72 h, SRB", "result": "14.4 ± 2.9", "unit": "µM"}, {"measurement": "calculated selectivity index SI", "setting": "[4]", "result": 2.56}, {"measurement": "fold lower IC50 than free IND", "setting": "[4]; MDA-MB-468", "result": 100, "unit": "fold"}, {"measurement": "IC50", "setting": "[4]; [14]", "result": "2.7 ± 0.5", "unit": "µM"}, {"measurement": "times more active against MDA-MB-468 than MCF-7", "setting": "[4]; MDA-MB-468 vs MCF-7", "result": 3, "unit": "times"}, {"measurement": "calculated selectivity index SI", "setting": "[5]", "result": 0.87}, {"measurement": "IC50", "setting": "[5]; MCF-7, 72 h, SRB", "result": "7.9 ± 0.7", "unit": "µM"}, {"measurement": "calculated selectivity index SI", "setting": "[7]", "result": 2.23}, {"measurement": "fold lower IC50 than free IND", "setting": "[7]; MV4-11", "result": 66, "unit": "fold"}, {"measurement": "IC50", "setting": "[7]; MTT", "result": "3.1 ± 0.5", "unit": "µM"}]}, {"smiles": "CCCCCCCCCCCCCCCC(=O)O[C@H](COC(=O)Cc1c(C)n(C(=O)c2ccc(Cl)cc2)c2ccc(OC)cc12)COP(=O)([O-])OCC[N+](C)(C)C", "note": "[IND-PA-PC, 1-indomethacinoyl-2-palmitoyl-sn-glycero-3-phosphocholine]", "values": [{"measurement": "IC50", "setting": "[1]; A-549, 72 h, SRB", "result": "423 ± 84.1", "unit": "µM"}, {"measurement": "IC50", "setting": "[3]; PC3, 72 h, SRB", "result": "563 ± 75.1", "unit": "µM"}, {"measurement": "IC50", "setting": "[5]; MCF-7, 72 h, SRB", "result": "424 ± 14.4", "unit": "µM"}, {"measurement": "IC50", "setting": "[7]; MTT", "result": "430 ± 104", "unit": "µM"}]}, {"smiles": "CCCCCCCCCCCCCCCCCC(=O)O[C@H](COC(=O)Cc1c(C)n(C(=O)c2ccc(Cl)cc2)c2ccc(OC)cc12)COP(=O)([O-])OCC[N+](C)(C)C", "note": "[IND-SA-PC, 1-indomethacinoyl-2-stearoyl-sn-glycero-3-phosphocholine]", "values": [{"measurement": "IC50", "setting": "[1]; A-549, 72 h, SRB", "result": "201 ± 23.5", "unit": "µM"}, {"measurement": "calculated selectivity index SI", "setting": "[1]", "result": 1.51}, {"measurement": "calculated selectivity index SI", "setting": "[3]", "result": 1.46}, {"measurement": "IC50", "setting": "[3]; PC3, 72 h, SRB", "result": "209 ± 18.3", "unit": "µM"}, {"measurement": "calculated selectivity index SI", "setting": "[4]", "result": 1.42}, {"measurement": "IC50", "setting": "[4]; [14]", "result": "214 ± 46.1", "unit": "µM"}, {"measurement": "calculated selectivity index SI", "setting": "[5]", "result": 1.33}, {"measurement": "IC50", "setting": "[5]; MCF-7, 72 h, SRB", "result": "230 ± 10.3", "unit": "µM"}, {"measurement": "calculated selectivity index SI", "setting": "[7]", "result": 1.90}, {"measurement": "IC50", "setting": "[7]; MTT", "result": "160 ± 59.7", "unit": "µM"}]}, {"smiles": "CCCCCCCC/C=C\\CCCCCCCC(=O)OC[C@H](COP(=O)([O-])OCC[N+](C)(C)C)OC(=O)Cc1c(C)n(C(=O)c2ccc(Cl)cc2)c2ccc(OC)cc12", "note": "[OA-IND-PC, 1-oleoyl-2-indomethacinoyl-sn-glycero-3-phosphocholine]", "values": [{"measurement": "effect on number of apoptotic (AnV+/PI+) cells", "setting": "[8]", "result": "slightly increased"}, {"measurement": "IC50", "setting": "[1]; A-549, 72 h, SRB", "result": "53.8 ± 1.2", "unit": "µM"}, {"measurement": "calculated selectivity index SI", "setting": "[1]", "result": 1.89}, {"measurement": "IC50", "setting": "[13]", "result": "33.5 to 67.5", "unit": "µM"}, {"measurement": "effect on cell cycle / cell death", "setting": "[9]", "result": "stopped the cell cycle in the G0/G1 phase, but did not induce cell death"}, {"measurement": "caspase-3/7 activation", "setting": "[11]", "result": "strongly increased caspase activity in MV4-11 cells after 72 h"}, {"measurement": "effect on cell cycle / cell death", "setting": "[12]", "result": "strongly induced cell death"}, {"measurement": "calculated selectivity index SI", "setting": "[3]", "result": 1.75}, {"measurement": "IC50", "setting": "[3]; PC3, 72 h, SRB", "result": "58 ± 11.9", "unit": "µM"}, {"measurement": "calculated selectivity index SI", "setting": "[4]", "result": 1.80}, {"measurement": "IC50", "setting": "[4]; [14]", "result": "56.4 ± 0.6", "unit": "µM"}, {"measurement": "calculated selectivity index SI", "setting": "[5]", "result": 1.70}, {"measurement": "IC50", "setting": "[5]; MCF-7, 72 h, SRB", "result": "59.8 ± 2.1", "unit": "µM"}, {"measurement": "calculated selectivity index SI", "setting": "[7]", "result": 1.80}, {"measurement": "IC50", "setting": "[7]; MTT", "result": "56.3 ± 0.8", "unit": "µM"}]}, {"smiles": "CCCCCCCCCCCCCCCC(=O)OC[C@H](COP(=O)([O-])OCC[N+](C)(C)C)OC(=O)Cc1c(C)n(C(=O)c2ccc(Cl)cc2)c2ccc(OC)cc12", "note": "[PA-IND-PC, 1-palmitoyl-2-indomethacinoyl-sn-glycero-3-phosphocholine]", "values": [{"measurement": "IC50", "setting": "[1]; A-549, 72 h, SRB", "result": "233 ± 108", "unit": "µM"}, {"measurement": "calculated selectivity index SI", "setting": "[1]", "result": 1.33}, {"measurement": "calculated selectivity index SI", "setting": "[3]", "result": 1.33}, {"measurement": "IC50", "setting": "[3]; PC3, 72 h, SRB", "result": "233 ± 0.6", "unit": "µM"}, {"measurement": "calculated selectivity index SI", "setting": "[4]", "result": 1.10}, {"measurement": "IC50", "setting": "[4]; [14]", "result": "281 ± 35.9", "unit": "µM"}, {"measurement": "calculated selectivity index SI", "setting": "[5]", "result": 1.12}, {"measurement": "IC50", "setting": "[5]; MCF-7, 72 h, SRB", "result": "276 ± 134", "unit": "µM"}, {"measurement": "calculated selectivity index SI", "setting": "[7]", "result": 1.16}, {"measurement": "IC50", "setting": "[7]; MTT", "result": "268 ± 34.3", "unit": "µM"}]}, {"smiles": "CCCCCCCCCCCCCCCCCC(=O)OC[C@H](COP(=O)([O-])OCC[N+](C)(C)C)OC(=O)Cc1c(C)n(C(=O)c2ccc(Cl)cc2)c2ccc(OC)cc12", "note": "[SA-IND-PC, 1-stearoyl-2-indomethacinoyl-sn-glycero-3-phosphocholine]", "values": [{"measurement": "IC50", "setting": "[1]; A-549, 72 h, SRB", "result": "243 ± 15.7", "unit": "µM"}, {"measurement": "calculated selectivity index SI", "setting": "[1]", "result": 2.22}, {"measurement": "calculated selectivity index SI", "setting": "[3]", "result": 2.34}, {"measurement": "IC50", "setting": "[3]; PC3, 72 h, SRB", "result": "230 ± 15.8", "unit": "µM"}, {"measurement": "calculated selectivity index SI", "setting": "[4]", "result": 1.87}, {"measurement": "IC50", "setting": "[4]; [14]", "result": "289 ± 12.2", "unit": "µM"}, {"measurement": "calculated selectivity index SI", "setting": "[5]", "result": 1.87}, {"measurement": "IC50", "setting": "[5]; MCF-7, 72 h, SRB", "result": "288 ± 22.2", "unit": "µM"}, {"measurement": "calculated selectivity index SI", "setting": "[7]", "result": 1.64}, {"measurement": "IC50", "setting": "[7]; MTT", "result": "329 ± 34.6", "unit": "µM"}]}]}
